# Test results as given in article PMC2745822 (The Journal of pharmacology and experimental therapeutics, 2008).
# Like-named read-outs stand apart in the source and are kept apart here.
# Assays:
# [1] = molecular target: T1, rat M4 mAChR (Rattus norvegicus, UniProt P08485); type: cell-based; details: for EC50: potentiation of an EC20 concentration of ACh
# T1 sequence (P08485 1-478): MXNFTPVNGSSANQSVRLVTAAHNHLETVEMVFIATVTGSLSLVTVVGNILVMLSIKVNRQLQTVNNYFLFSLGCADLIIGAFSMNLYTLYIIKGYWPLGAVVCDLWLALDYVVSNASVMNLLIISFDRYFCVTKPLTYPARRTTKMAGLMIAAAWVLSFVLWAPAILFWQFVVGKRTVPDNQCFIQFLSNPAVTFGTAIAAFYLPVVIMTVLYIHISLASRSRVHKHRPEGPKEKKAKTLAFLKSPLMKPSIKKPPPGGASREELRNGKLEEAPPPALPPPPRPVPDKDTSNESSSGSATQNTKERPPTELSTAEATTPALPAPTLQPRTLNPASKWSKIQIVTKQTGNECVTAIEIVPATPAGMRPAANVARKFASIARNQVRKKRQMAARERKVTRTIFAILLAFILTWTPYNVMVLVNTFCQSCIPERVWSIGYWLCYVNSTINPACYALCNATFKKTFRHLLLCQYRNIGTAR
# [2] = molecular target: T2, rM4 receptor (Rattus norvegicus, UniProt P08485); assay: [3H]NMS equilibrium radioligand binding, membranes from rM4-expressing CHO cells
# T2 sequence (P08485 1-478): T1 sequence (P08485 1-478)
# [3] = molecular target: T3, M1 mAChR (Rattus norvegicus, UniProt P08482); assay: Calcium mobilization selectivity assay, CHO K1 cells expressing M1; type: cell-based; details: 30 µM compound
# T3 sequence (P08482 1-460): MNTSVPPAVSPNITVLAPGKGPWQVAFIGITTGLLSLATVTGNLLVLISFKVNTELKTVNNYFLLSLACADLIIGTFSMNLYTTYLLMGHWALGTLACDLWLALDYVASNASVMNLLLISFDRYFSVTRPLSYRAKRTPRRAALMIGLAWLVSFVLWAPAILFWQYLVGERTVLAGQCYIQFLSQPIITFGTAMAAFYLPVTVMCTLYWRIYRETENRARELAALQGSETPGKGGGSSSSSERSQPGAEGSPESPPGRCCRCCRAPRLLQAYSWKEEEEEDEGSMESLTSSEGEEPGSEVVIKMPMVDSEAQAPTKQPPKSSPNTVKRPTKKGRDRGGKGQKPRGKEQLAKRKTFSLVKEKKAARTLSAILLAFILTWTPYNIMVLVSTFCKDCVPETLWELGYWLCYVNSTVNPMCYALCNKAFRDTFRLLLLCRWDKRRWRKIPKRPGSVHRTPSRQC
# Summary of the method: (§1)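 CHO K1 cells stably expressing rat M1 or human M3 or M5, coupled through endogenous Gq. Seeded 50,000 cells/well and held overnight in antibiotic-free medium at 37°C/5% CO2. Loaded with 2 µM Fluo-4 AM for 45 min at 37°C in HBSS/20 mM HEPES/2.5 mM probenecid, pH 7.4. […] Three independent experiments.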
# [4] = molecular target: T4, M5 mAChR (Homo sapiens, UniProt P08912); assay: Calcium mobilization selectivity assay, CHO K1 cells expressing M5; type: cell-based; details: 30 µM compound
# T4 sequence (P08912 1-532): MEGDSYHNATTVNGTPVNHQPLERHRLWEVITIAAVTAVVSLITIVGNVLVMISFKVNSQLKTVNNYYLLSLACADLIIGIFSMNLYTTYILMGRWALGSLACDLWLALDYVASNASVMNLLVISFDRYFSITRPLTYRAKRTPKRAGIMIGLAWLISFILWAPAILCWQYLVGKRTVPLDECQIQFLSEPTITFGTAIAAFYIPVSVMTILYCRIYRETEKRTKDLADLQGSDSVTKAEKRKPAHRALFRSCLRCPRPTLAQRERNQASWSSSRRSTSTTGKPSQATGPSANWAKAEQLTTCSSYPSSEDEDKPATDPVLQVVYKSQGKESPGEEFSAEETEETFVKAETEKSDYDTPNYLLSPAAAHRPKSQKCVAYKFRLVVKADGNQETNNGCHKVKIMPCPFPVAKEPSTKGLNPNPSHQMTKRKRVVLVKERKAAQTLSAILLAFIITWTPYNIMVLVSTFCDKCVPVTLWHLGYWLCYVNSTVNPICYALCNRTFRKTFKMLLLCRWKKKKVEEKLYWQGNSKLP
# Summary of the method: as §1
# [5] = Formulation into homogeneous dosing solution; type: physicochemical; details: vehicles acceptable for in vivo studies
# Summary of the method: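 Test compound was jet-milled to uniform nanoparticles before vehicle formulation. It was then dissolved at 56.6 mg/ml in 10% Tween 80 in double-deionized water, with pH adjusted to about 7.0 using 1 N NaOH. The mixture was sonicated until a uniform homogeneous solution formed, for intraperitoneal dosing.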
structure (smiles),measurement,setting,value
"Cc1cc(C)c2c(N)c(C(=O)NCc3ccc4c(c3)OCO4)sc2n1 [VU0152099, 3-amino-N-(benzo[d][1,3]dioxol-5-ylmethyl)-4,6-dimethylthieno[2,3-b]pyridine carboxamide]",maximal leftward shift of the ACh CRC,[1]; 30 µM compound,30 fold
same,response in the absence of an ACh EC20 (agonist activity),[1]; compound alone,neither VU0152099 nor VU0152100 elicited a response
same,Rat M4 Ach -Fold Shift,"[1]; leftward shift of ACh CRC, average of at least three determinations",29.7 fold
same,EC50,[1]; read-out: M4 PAM activity EC50,403 nM
same,EC50,"[1]; read-out: Rat M4 EC50, average of at least three determinations",400 nM
same,displacement of [3H]NMS,"[2]; 0.1 nM [3H]NMS, concentrations up to 30 µM",neither M4 PAM displaced
same,leftward shift in the potency of ACh to displace [3H]NMS,[2]; 10 µM compound,25 fold
same,shift in the ACh CRC at M1,[3],No shift in the ACh CRC was observed
same,shift in the ACh CRC at M5,[4],No shift in the ACh CRC was observed
same,formulation into homogeneous dosing solution,[5],afforded homogeneous dosing solutions in multiple vehicles acceptable for in vivo studies
